Data reported in ChEMBL document CHEMBL1148714, “Design, synthesis, and in vivo SAR of a novel series of pyrazolines as potent selective androgen receptor modulators” (2007).
Calls of active or inactive are those of the source. The rule behind the calls is not given here.

What was measured:
[1] = tested on: Rattus norvegicus; assay: Stimulation of prostate weight in castrated immature Sprague-Dawley rat at 2 mg/day, po after 5 days; format: functional, Prostate gland
Summary of the method: (§1)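 Immature (~50 g) castrated male Sprague Dawley rats dosed once daily for 5 days. Test article given p.o. at 2 mg/day in 20% cyclodextrin; testosterone propionate reference given at 1 mg/day s.c. in sesame oil. Ventral prostate and levator ani wet weights taken on day 6, adjusted to body weight. % stimulation uses vehicle = 0% and testosterone = 100%. n = 3/group.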

[2] = tested on: Rattus norvegicus; assay: Stimulation of levator ani muscle weight in castrated immature Sprague-Dawley rat at 2 mg/day, po after 5 days; format: functional; summary of the method: as §1
[3] = species: Rattus norvegicus; assay: Stimulation of levator ani muscle weight in castrated immature Sprague-Dawley rat; format: functional
Summary of the method: (§2)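 Immature (~50 g) castrated male Sprague Dawley rats given oral doses once daily at 0.1, 0.3, 1, 3 mg/day. Ventral prostate and levator ani wet weights adjusted to body weight. % stimulation uses vehicle = 0% and testosterone-treated (1 mg/day) group = 100%; ED50 derived from the four-point dose series. n = 3/group.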

[4] = species: Rattus norvegicus; assay: Inhibition of prostate weight in castrated immature male Sprague-Dawley rat at 2 mg/day relative to control; format: functional, Prostate gland
Summary of the method: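 Immature (~50 g) castrated male Sprague Dawley rats; test article orally at 2 mg/day once daily for 5 days, with testosterone propionate 0.1 mg/day s.c. in sesame oil. Ventral prostate wet weight taken on day 6 after CO2 euthanasia, adjusted to body weight. Inhibition given as % of testosterone-enhanced weight, vehicle group = 100% and testosterone-alone group = 0%. n = 3/group.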

[5] = species: Rattus norvegicus; assay: Stimulation of prostate weight in castrated immature Sprague-Dawley rat; format: functional, Prostate gland; summary of the method: as §2
[6] = tested on: Rattus norvegicus; assay: Stimulation of prostate weight in castrated Sprague-Dawley rat at 30 mg/kg; format: functional, Prostate gland
Summary of the method: (§3)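 Mature (150–200 g) castrated male Sprague Dawley rats dosed by oral gavage once daily for 14 days in 20% cyclodextrin or 0.5% methylcellulose. Five-point doses: 0.3, 1, 3, 10, 30 mg/kg. Testosterone propionate reference given at 5 mg/kg s.c. in sesame oil. Ventral prostate and levator ani wet weights taken on day 15, adjusted to body weight. % stimulation uses vehicle = 0% and testosterone = 100%; ED50 derived from the doses. n = 3.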

[7] = species: Rattus norvegicus; assay: Stimulation of prostate weight in castrated Sprague-Dawley rat; format: functional; settings: Prostate gland; summary of the method: as §3
[8] = species: Rattus norvegicus; assay: Stimulation of levator ani muscle weight in castrated Sprague-Dawley rat; format: functional; summary of the method: as §3
[9] = tested on: Rattus norvegicus; assay: Stimulation of levator ani muscle weight in castrated Sprague-Dawley rat at 30 mg/kg; format: functional; summary of the method: as §3
[10] = species: Rattus norvegicus; assay: Stimulation of prostate weight in castrated immature Sprague-Dawley rat at 3 mg/day; format: functional, Prostate gland; summary of the method: as §2
[11] = tested on: Rattus norvegicus; assay: Inhibition of prostate weight in intact Sprague-Dawley rat at 30 mg/kg relative to control; format: functional; settings: Prostate gland
[12] = species: Rattus norvegicus; assay: Stimulation of levator ani muscle weight in castrated immature Sprague-Dawley rat at 3 mg/day; format: functional; summary of the method: as §2
[13] = tested on: Rattus norvegicus; assay: Stimulation of prostate weight in castrated immature Sprague-Dawley rat at 1 mg/day, sc; format: functional, Prostate gland
[14] = tested on: Rattus norvegicus; assay: Stimulation of levator ani muscle weight in castrated immature Sprague-Dawley rat at 1 mg/day, sc; format: functional

SMILES | Activity [1] [%] | Activity [2] [%] | other results
CC(=O)Nc1ccc(C2=NNC(C)(C(=O)Nc3ccc(Cl)c(C(F)(F)F)c3)C2)cc1 (stereo not given) | <10 | 17 | –
CCO/C(=N\c1ccc(C#N)c(C(F)(F)F)c1)[C@]1(C)CC(C(F)(F)F)=NN1 | – | – | ED50 [3]: 0.86 mg/day; Inhibition [4]: 27%; ED50 [5]: >3 mg/day
CC1(C(=O)Nc2ccc(C#N)c(C(F)(F)F)c2)CC(c2ccc(F)cc2)=NN1 (stereo not given) | 20 | 44 | –
CCC1=NNC(C)(C(=O)Nc2ccc(C#N)c(C(F)(F)F)c2)C1 (stereo not given) | <10 | <10 | –
CCSc1cc(C#N)c(C(F)(F)F)cc1NC(=O)C1(C)CC(C(F)(F)F)=NN1 (stereo not given) | <10 | 42 | –
CC1(C(=O)Nc2ccc([N+](=O)[O-])c(C(F)(F)F)c2)CC(c2ccc(F)cc2)=NN1 (stereo not given) | <10 | 18 | –
CC1=NOC(C)(C(=O)Nc2ccc(C#N)c(C(F)(F)F)c2)C1 (stereo not given) | <10 | <10 | –
CCO/C(=N\c1ccc(C#N)c(C(F)(F)F)c1)C1(C)CC(C(F)(F)F)=NN1 (stereo not given) | 22 | 75 | ED50 [3]: 0.25 mg/day
CC1(C(=O)Nc2ccc(C#N)c(C(F)(F)F)c2)CC(CC(F)(F)F)=NN1 (stereo not given) | <10 | 10 | –
CC1(C(=O)Nc2ccc(C#N)cc2)CC(C(F)(F)F)=NN1 (stereo not given) | <10 | <10 | –
CCO/C(=N\c1ccc(C#N)c(C(F)(F)F)c1)[C@@]1(C)CC(C(F)(F)F)=NN1 | – | – | ED50 [3]: 0.1 mg/day; Inhibition [4]: <10%; ED50 [5]: 0.16 mg/day
CCN1N=C(C(F)(F)F)C[C@]1(C)C(=O)Nc1ccc(C#N)c(C(F)(F)F)c1 | – | – | ED50 [3]: 0.45 mg/day; Inhibition [4]: <10%; ED50 [5]: >3 mg/day
C[C@@]1(C(=O)Nc2ccc(C#N)c(C(F)(F)F)c2)CC(C(F)(F)F)=NN1 | – | – | Activity [6]: 46%; ED50 [7]: > 30 mg/kg; ED50 [3]: 0.11 mg/day; ED50 [8]: 3.8 mg/kg; Activity [9]: 120%; Inhibition [4]: 40%; Activity [10]: 51%; inhibition in vivo at 30 mg/kg [11]: 33%; Activity [12]: 90%; ED50 [5]: 0.76 mg/day
CC1(C(=O)Nc2ccc(Br)c(C(F)(F)F)c2)CC(C(F)(F)F)=NN1 (stereo not given) | 12 | 41 | –
CC(=O)Nc1cccc(C2=NNC(C)(C(=O)Nc3ccc(C#N)c(C(F)(F)F)c3)C2)c1 (stereo not given) | <10 | <10 | –
CC1(C(=O)Nc2cc(C(F)(F)F)c(C#N)cc2I)CC(C(F)(F)F)=NN1 (stereo not given) | 47 | 86 | –
CC1(C(=O)Nc2ccc(Cl)c(C(F)(F)F)c2)CC(C(F)(F)F)=NN1 (stereo not given) | <10 | 15 | –
CCC1(C(=O)Nc2ccc(C#N)c(C(F)(F)F)c2)CC(C(F)(F)F)=NN1 (stereo not given) | 24 | 67 | Activity [6]: 19%; ED50 [7]: > 30 mg/kg; ED50 [8]: 21 mg/kg
CC(=O)Nc1ccc(CC2=NNC(C)(C(=O)Nc3ccc(C#N)c(C(F)(F)F)c3)C2)cc1 (stereo not given) | 24 | 51 | –
CCN1N=C(C(F)(F)F)CC1(C)C(=O)Nc1ccc(C#N)c(C(F)(F)F)c1 (stereo not given) | 47 | 95 | –
CC(=O)Nc1ccc(C2=NNC(C)(C(=O)Nc3ccc(C#N)c(C#N)c3)C2)cc1 (stereo not given) | <10 | <10 | –
CC1(C(=O)Nc2ccc([N+](=O)[O-])c(C(F)(F)F)c2)CC(c2ccc(NC(=O)C(F)(F)F)cc2)=NN1 (stereo not given) | 10 | 21 | –
N#Cc1ccc(NC(=O)C2(C(F)(F)F)CC(C(F)(F)F)=NN2)cc1C(F)(F)F (stereo not given) | 13 | 37 | –
CCN1N=C(C(F)(F)F)C[C@@]1(C)C(=O)Nc1ccc(C#N)c(C(F)(F)F)c1 | – | – | ED50 [3]: 0.12 mg/day; Inhibition [4]: 18%; ED50 [5]: 2.2 mg/day
CC1=NNC(C(=O)Nc2ccc(C#N)c(C(F)(F)F)c2)(C(F)(F)F)C1 (stereo not given) | 46 | 64 | –
CC(C)C1=NNC(C)(C(=O)Nc2ccc(C#N)c(C(F)(F)F)c2)C1 (stereo not given) | <10 | <10 | –
CC(=O)Nc1ccc(C2=NNC(C)(C(=O)Nc3ccc([N+](=O)[O-])c(C(F)(F)F)c3)C2)cc1 (stereo not given) | 15 | 35 | –

SMILES | Activity [1] [%] | Activity [2] [%] | other results
CC1(C(=O)Nc2cc(C(F)(F)F)c(C#N)cc2Cl)CC(C(F)(F)F)=NN1 (stereo not given) | 15 | 57 | –
CC(C)(C)C1=NNC(C)(C(=O)Nc2ccc(C#N)c(C(F)(F)F)c2)C1 (stereo not given) | <10 | 36 | –
CC1(C(=O)Nc2cc(C(F)(F)F)c(C#N)cc2C#N)CC(C(F)(F)F)=NN1 (stereo not given) | <10 | <10 | –
CC(C)C(=O)Nc1ccc([N+](=O)[O-])c(C(F)(F)F)c1 [FLUTAMIDE] | – | – | inhibition in vivo at 30 mg/kg [11]: 51%
CC1(C(=O)Nc2ccc([N+](=O)[O-])c(C(F)(F)F)c2)CC(C(F)(F)F)=NN1 (stereo not given) | 38 | 21 | –
CCCC1=NNC(C)(C(=O)Nc2ccc(C#N)c(C(F)(F)F)c2)C1 (stereo not given) | <10 | <10 | –
CC1(C(=O)Nc2ccc(C#N)c(C(F)(F)F)c2)CC(C(F)(F)F)=NN1 (stereo not given) | 28 | 71 | Activity [6]: 25%; ED50 [7]: > 30 mg/kg; ED50 [8]: 7.9 mg/kg; Activity [11]: inactive
CC1(C(=O)Nc2ccc(C#N)c(C(F)(F)F)c2)CC(C(F)(F)C(F)(F)F)=NN1 (stereo not given) | <10 | 15 | –
CCC(=O)O[C@H]1CC[C@H]2[C@@H]3CCC4=CC(=O)CC[C@]4(C)[C@H]3CC[C@]12C [TESTOSTERONE PROPIONATE] | – | – | Activity [13]: 100%; ED50 [7]: 0.25 mg/kg; ED50 [3]: 0.1 mg/day; Activity [14]: 100%; ED50 [8]: 0.17 mg/kg; ED50 [5]: 0.1 mg/day
CCOC(=O)C1=NNC(C)(C(=O)Nc2ccc([N+](=O)[O-])c(C(F)(F)F)c2)C1 (stereo not given) | <10 | <10 | –
CCCC1(C(=O)Nc2ccc(C#N)c(C(F)(F)F)c2)CC(C(F)(F)F)=NN1 (stereo not given) | <10 | 18 | –
CN1N=C(C(F)(F)F)CC1(C)C(=O)Nc1ccc(C#N)c(C(F)(F)F)c1 (stereo not given) | <10 | 44 | –
CO/C(=N\c1ccc(C#N)c(C(F)(F)F)c1)C1(C)CC(C(F)(F)F)=NN1 (stereo not given) | 30 | 86 | –
C[C@]1(C(=O)Nc2ccc(C#N)c(C(F)(F)F)c2)CC(C(F)(F)F)=NN1 | – | – | Activity [6]: 4%; ED50 [7]: > 30 mg/kg; ED50 [3]: 0.86 mg/day; ED50 [8]: > 30 mg/kg; Activity [9]: 9%; Inhibition [4]: 22%; Activity [10]: 29%; inhibition in vivo at 30 mg/kg [11]: 25%; Activity [12]: 49%; ED50 [5]: 0.94 mg/day
CC1(C(=O)Nc2ccc(C#N)c(C(F)(F)F)c2)CC(C(F)(F)F)=NN1C(=O)C(F)(F)F (stereo not given) | 30 | 70 | –
CCN1N=C(C)CC1(C)C(=O)Nc1ccc(C#N)c(C(F)(F)F)c1 (stereo not given) | 18 | 55 | –
CC1(C(=O)Nc2ccc(Cl)c(Cl)c2)CC(C(F)(F)F)=NN1 (stereo not given) | 10 | <10 | –
CCc1c(NC(=O)C2(C)CC(C(F)(F)F)=NN2)ccc(C#N)c1C(F)(F)F (stereo not given) | 14 | 88 | Activity [6]: 18%; ED50 [7]: > 30 mg/kg; ED50 [8]: 17 mg/kg
CC(=O)Nc1ccc(C2=NN(C)C(C)(C(=O)Nc3ccc(C#N)c(C(F)(F)F)c3)C2)cc1 (stereo not given) | <10 | <10 | –
CC(=O)Nc1ccc(C2=NNC(C)(C(=O)Nc3ccc(C#N)c(C(F)(F)F)c3)C2)cc1 (stereo not given) | 16 | 57 | –
CCc1cc(C#N)c(C(F)(F)F)cc1NC(=O)C1(C)CC(C(F)(F)F)=NN1 (stereo not given) | <10 | <10 | –
C[C@](O)(CS(=O)(=O)c1ccc(F)cc1)C(=O)Nc1ccc(C#N)c(C(F)(F)F)c1 [(R)-BICALUTAMIDE] | – | – | Inhibition [4]: 70%; inhibition in vivo at 30 mg/kg [11]: 67%
CC1(C(=O)Nc2ccc(C#N)c(C(F)(F)F)c2)CC=NN1 (stereo not given) | <10 | <10 | –
CC1(C(=O)Nc2ccc(C#N)c(C(F)(F)F)c2)CC(c2ccc(F)cc2)=NO1 (stereo not given) | <10 | <10 | –
CC1=NNC(C)(C(=O)Nc2ccc(C#N)c(C(F)(F)F)c2)C1 (stereo not given) | 29 | 62 | –
COc1cc(C#N)c(C(F)(F)F)cc1NC(=O)C1(C)CC(C(F)(F)F)=NN1 (stereo not given) | 18 | 52 | –
